Data set [1] in a line: Chemical stability in Tris-HCI buffer at pH 7.4 at 100 uM and measured after 24 hrs by HPLC analysis. It is filed as physicochemical. The conditions noted are these: pH 7.4, 24 h. In a few lines: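 Prodrug (100 μM initial, from 10 mM DMSO stock; 2% DMSO) incubated at 37 °C in 50 mM Tris–HCl pH 7.4 for 24 h. Samples taken at intervals, quenched 1:1 with ACN, analysed by HPLC-UV (230–240 nm). Pseudo-first-order t1/2 taken from the slope of log remaining prodrug vs time.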

A short description of data set [2]: Drug uptake in mouse Astrocyte cells expressing OATPIC4/5/6 at 100 uM incubated for 30 mins in presence of naringin by liquid scintillation counter analysis. The note with it: 0.5 h. It counts as ADME, cell-based. In a few lines:
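Astrocytes preincubated 10 min with naringin (100 μM), then incubated with substrate (100 μM) plus naringin in HBSS pH 7.4 for 30 min at 37 °C. Uptake normalized to protein and expressed relative to control; one-way ANOVA with Dunnett's test.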

Data set [3] is described as follows: Drug uptake in human U-87 MG cells expressing OATPIC1 at 100 uM incubated for 30 mins in presence of diclofenac by HPLC analysis. It counts as ADME, cell-based. The note with it: u-87mg atcc, 0.5 h. In a few lines: (§1)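 U-87MG cells preincubated 10 min with diclofenac or flufenamic acid (100 μM), then co-incubated with the compound (100 μM) plus inhibitor in HBSS pH 7.4 for 30 min at 37 °C. Uptake quantified by HPLC, normalized to protein and expressed as % of control. One-way ANOVA with Dunnett's test; n = 3.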

Data set [4] can be described thus: Drug uptake in human U-87 MG cells expressing OATPIC1 at 100 uM incubated for 30 mins in presence of flufenamic acid by HPLC analysis. It counts as ADME, cell-based. The conditions noted are these: u-87mg atcc, 0.5 h. The gist of the method: as §1
Data set [5] can be described thus: Prodrug conversion in human U-87 MG cells expressing OATPIC1 assessed as OATPIC1 mediated drug release at 100 uM incubated for 30 mins by HPLC analysis. The note with it: u-87mg atcc, 0.5 h. It is filed as ADME, cell-based. In a few lines: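 U-87MG cells incubated with prodrug at 100 μM for 30 min at 37 °C in HBSS. Released parent drug in cell lysate measured by HPLC and normalized to protein, alongside uptake of the parent drug itself; n = 3–6.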

Data set [6] can be described thus: Drug uptake in human U-87 MG cells expressing OATPIC1 assessed as Vmax at 200 uM incubated for 30 mins by Michaelis-Menten analysis. It is filed as ADME, cell-based. The conditions noted are these: u-87mg atcc, 0.5 h. In a few lines: (§2)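 U-87MG cells seeded at 1 × 10^5/well and used 1 day later. After 10 min preincubation in HBSS pH 7.4 at 37 °C, compounds added at 5–400 μM for 30 min at 37 °C. Cells washed with ice-cold HBSS, lysed in 0.1 M NaOH, acidic-ACN precipitated, analysed by HPLC against a spiked lysate standard curve, and normalized to Bradford protein. Km/Vmax fitted by Michaelis–Menten; n = 3 biological replicates.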

The nature of data set [7]: Drug uptake in mouse Astrocyte cells expressing OATPIC4/5/6 assessed as Vmax at 200 uM incubated for 30 mins by Michaelis-Menten analysis. The conditions noted are these: 0.5 h. It is filed as ADME, cell-based. The gist of the method: (§3)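 Primary astrocytes from neonatal (P0–2) C57BL/6JOlaHsd pups, microglia removed at day 7, seeded at 10^4 cells/well 3 days before assay. Substrate added at 5–400 μM in HBSS pH 7.4 for 30 min at 37 °C. [3H]-estrone-3-sulfate measured by liquid scintillation and prodrugs by HPLC; normalized to protein. Km/Vmax fitted by Michaelis–Menten.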

A short description of data set [8]: Prodrug conversion in JAXC57BL/6 mouse brain assessed as total amount of prodrug and ketoprofen level at 25 micromol/kg,ip and measured after 30 mins by LC-MS/MS analysis. The conditions noted are these: in vivo, 0.5 h, dose 25 µmol/kg. It counts as ADME, tissue-based. In a few lines: (§4)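 Male C57BL/6J mice, seven weeks old, given an ip bolus of 25 μmol/kg. Formulation 2.5 mM in saline with 30% Macrogol 15-hydroxystearate and 3% DMSO. Pentobarbital anaesthesia, then transcardial perfusion with ice-cold saline for 1 min. Whole brain (minus cerebellum and pons) taken at 30 min, homogenized in Tris pH 7.4, ACN-precipitated with labetalol internal standard, and quantified by LC–MS/MS in nmol/g.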

The nature of data set [9]: Drug uptake in JAXC57BL/6 mouse brain at 25 micromol/kg,ip and measured after 30 mins by LC-MS/MS analysis. It is filed as ADME, tissue-based. The conditions noted are these: in vivo, 0.5 h, dose 25 µmol/kg. The gist of the method: as §4
A short description of data set [10]: Drug uptake in mouse Astrocyte cells expressing OATPIC4/5/6 at 5 to 400 uM incubated for 30 mins by liquid scintillation counter analysis. It counts as ADME, cell-based. The note with it: 0.5 h, dose 5-400 µM. In a few lines:
as §3

The nature of data set [11]: Drug uptake in mouse Astrocyte cells expressing OATPIC4/5/6 at pH 4.5 to 8.5 at 100 uM incubated for 30 mins by liquid scintillation counter analysis. It counts as ADME, cell-based. The note with it: pH 4.5, 0.5 h. In a few lines:
(§5)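 Mouse primary astrocytes incubated with [3H]-estrone-3-sulfate for 30 min at 37 °C in HBSS at pH 4.5–8.5 (MES or HEPES buffer). At pH 7.4, uptake was also run with choline chloride in place of Na+. Read by liquid scintillation counting and normalized to protein; n = 3 biological replicates.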

A short description of data set [12]: Drug uptake in mouse Astrocyte cells expressing OATPIC4/5/6 at 100 uM incubated for 30 mins in presence of Na+ ions by liquid scintillation counter analysis. It counts as ADME, cell-based. The note with it: 0.5 h. In a few lines: as §5
A short description of data set [13]: Drug uptake in mouse Astrocyte cells expressing OATPIC4/5/6 at 100 uM incubated for 30 mins in absence of Na+ ions by liquid scintillation counter analysis. It is filed as ADME, cell-based. The note with it: 0.5 h. In a few lines:
as §5

A short description of data set [14]: Drug uptake in human U-87 MG cells expressing OATPIC1 at 5 to 400 uM incubated for 30 mins by HPLC analysis. It counts as ADME, cell-based. The conditions noted are these: u-87mg atcc, 0.5 h, dose 5-400 µM. In a few lines:
as §2

The nature of data set [15]: Drug uptake in human U-87 MG cells expressing OATPIC1 at pH 4.5 to 8.5 at 100 uM incubated for 30 mins by HPLC analysis. It is filed as ADME, cell-based. The conditions noted are these: u-87mg atcc, pH 4.5, 0.5 h. The gist of the method: (§6)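 U-87MG cells incubated with T4 for 30 min at 37 °C in HBSS buffered with HEPES (pH 7.4, 8.5) or MES (pH 4.5–6.5). For Na+-free conditions, choline chloride replaced NaCl at pH 7.4. Lysates analysed by HPLC and normalized to protein; mean ± SD, n = 3 biological replicates.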

Data set [16] can be described thus: Drug uptake in human U-87 MG cells expressing OATPIC1 at 100 uM incubated for 30 mins in presence of Na+ ions by HPLC analysis. It counts as ADME, cell-based. The conditions noted are these: u-87mg atcc, 0.5 h. The gist of the method:
as §6

The nature of data set [17]: Drug uptake in human U-87 MG cells expressing OATPIC1 at 100 uM incubated for 30 mins in absence of Na+ ions by HPLC analysis. It counts as ADME, cell-based. The note with it: u-87mg atcc, 0.5 h. The gist of the method: as §6

Take `CC(C(=O)Oc1c(I)cc(C[C@H](N)C(=O)O)cc1I)c1ccc(-c2ccccc2)c(F)c1` (stereo not given in full): in data set [1], the Stability result was “Stable”. For the same compound, the Drug uptake entry in [2], in data set [3] and in [4] was “Not Active” in each case. The Drug metabolism result in [5] is reported as “Metabolite_Detected”.

Consider `N[C@@H](Cc1cc(I)c(Oc2cc(I)c(OC(=O)c3ccccc3O)c(I)c2)c(I)c1)C(=O)O`, for which, in data set [1], the Stability entry is given as “Stable”. In addition, the figures for the Drug uptake result in data set [2], in data set [3] and in data set [4] were “Not Active”, “Active” and “Active”, respectively. Moreover, the Drug metabolism entry in [5] is “Metabolite_Detected”.

As to `N[C@@H](Cc1cc(I)c(OC(=O)c2ccccc2O)c(I)c1)C(=O)O`, the Stability entry in data set [1] is on record as “Stable”. In addition, the Drug uptake entry in data set [2] is on record as “Not Active”; in [3] it was “Active”; in data set [4] it was “Active”. In [5], the Drug metabolism result is given as “Metabolite_Detected”.

For the compound `COc1ccc2cc([C@H](C)C(=O)Oc3c(I)cc(Oc4c(I)cc(C[C@H](N)C(=O)O)cc4I)cc3I)ccc2c1`, the Stability result in data set [1] is on record as “Stable”. Moreover, the Drug uptake result in data set [2] is “Active”; in [3] it was “Not Active”; in data set [4] it was “Active”. For the same compound, the Drug metabolism entry in data set [5] was “Metabolite_Detected”.

With `CC(C(=O)Oc1c(I)cc(C[C@H](N)C(=O)O)cc1I)c1cccc(C(=O)c2ccccc2)c1` (stereo not given in full), the Stability result in [1] is given as “Stable”. In addition, the Vmax (usually the rate approached at saturating substrate) in data set [6] was 1.27 nmol/min/mg. For the same compound, the Drug uptake entry in data set [2] is “Not Active”; in data set [3], “Active”; in data set [4], “Active”. Moreover, the Drug metabolism result in data set [5] was “Metabolite_Detected”.

For `COc1ccc2cc([C@H](C)C(=O)Oc3c(I)cc(C[C@H](N)C(=O)O)cc3I)ccc2c1`, the Stability entry in data set [1] is on record as “Stable”. For the same compound, the Drug uptake result in [2], in [3] and in data set [4] was “Active” in each case. Moreover, the Drug metabolism entry in [5] was “Metabolite_Detected”.

As for `CC(C(=O)Oc1c(I)cc(Oc2c(I)cc(C[C@H](N)C(=O)O)cc2I)cc1I)c1ccc(-c2ccccc2)c(F)c1` (stereo not given in full), in data set [1], the Stability result is recorded as “Stable”. The Drug uptake result in [2], in [3] and in [4] was “Not Active” in each case. Further, the Drug metabolism result in data set [5] is “Metabolite_Detected”.

Take `CC(C(=O)Oc1c(I)cc(Oc2c(I)cc(C[C@H](N)C(=O)O)cc2I)cc1I)c1cccc(C(=O)c2ccccc2)c1` (stereo not given in full): the Stability entry in [1] is listed as “Stable”. Also, the Drug uptake result in data set [2] is on record as “Not Active”; in data set [3], “Not Active”; in [4], “Not Active”; in data set [8], 0.78 nmol/g. In [7], the Vmax came to 5.5 nmol/min/mg. Further, the Drug metabolism result in data set [5] is “Metabolite_Detected”.

For the compound `CC(C(=O)O)c1cccc(C(=O)c2ccccc2)c1` (racemic) [KETOPROFEN], in data set [9], the Drug uptake turned out to be 0.22 nmol/g.

As for `C[C@]12CC[C@@H]3c4ccc(OS(=O)(=O)O)cc4CC[C@H]3[C@@H]1CCC2=O` [ESTRONE SULFURIC ACID], the Drug uptake result in [10] is on record as “Active”; in [11], “Active”; in data set [12] it was “Active”; in data set [13], “Active”; in data set [2], “Not Active”.

On to `N[C@@H](Cc1cc(I)c(Oc2cc(I)c(O)c(I)c2)c(I)c1)C(=O)O` [LEVOTHYROXINE], for which the Drug uptake result in [14] is reported as “Active”; in data set [15] it was “Active”; in data set [16] it was “Active”; in data set [17] it was “Active”; in data set [3], “Not Active”; in data set [4], “Not Active”.

Source of the values: ChEMBL document CHEMBL5390271, “Targeting Glial Cells by Organic Anion-Transporting Polypeptide 1C1 (OATP1C1)-Utilizing l-Thyroxine-Derived Prodrugs” (J Med Chem, 2023).
